Assay results: ChEMBL document CHEMBL1914430, “Synthesis of some new 1,3,5-trisubstituted pyrazolines bearing benzene sulfonamide as anticancer and anti-inflammatory agents” (Bioorg Med Chem Lett, 2011)

Columns and labels:
Type in all cases: functional
SK-MEL-28 = assay: Anticancer activity against human SK-MEL-28 cells after 48 hrs; details: SK-MEL-28, 48 h
In short: (§1)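 NCI 60-line panel protocol with a 48 h incubation. Per line: GI50 = concentration giving 50% decrease in net cell growth; TGI = total growth inhibition; LC50 = net 50% loss of initial cells. When the level was not reached or was exceeded, the value is given as greater or less than the highest or lowest concentration tested.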

RPMI-8226 = assay: Anticancer activity against human RPMI8226 cells after 48 hrs; details: RPMI-8226, 48 h; in short: as §1
NCI-H322M = assay: Anticancer activity against human NCI-H322M cells after 48 hrs; in short: as §1
Rattus norvegicus [1] = assay: Antiinflammatory activity in Wistar rat assessed as inhibition of carrageenan-induced hind paw edema at 20 mg/kg, po administered 30 mins before carrageenan challenge measured after 5 hrs by plethysmometer
In short: (§2)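 Wistar rats of either sex, 150–175 g, fasted 16 h, n = 6 per group. Compound given orally at 20 mg/kg as a suspension in 1% CMC in water (10 mL/kg); controls got vehicle only. After 30 min, 0.1 mL of 1% carrageenan in saline was injected subplantar into the left hind paw. Paw volume was measured by plethysmometer at 0, 3 and 5 h. Inhibition = (1 − Vt/Vc) × 100, reported as mean ± SEM.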

T47D = assay: Anticancer activity against human T47D cells after 48 hrs
In short: (§3)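 NCI ~60 human tumour cell line panel with a 48 h incubation. GI50 is the concentration giving a 50% fall in net growth, TGI gives total growth inhibition, and LC50 gives a net 50% loss of initial cells. An effect not reached or exceeded is reported as greater or less than the highest or lowest concentration tested.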

SF-539 = assay: Anticancer activity against human SF539 cells after 48 hrs; details: SF-539, 48 h; in short: as §1
MDA-MB-468 = assay: Anticancer activity against human MDA-MB-468 cells after 48 hrs; details: MDA-MB-468, 48 h
In short: (§4)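 NCI Drug Evaluation Branch 60-cell-line screen across leukemia, melanoma, lung, colon, CNS, ovarian, renal, prostate and breast panels. The incubation period is 48 h. Parameters are derived from dose–response data: GI50 is the concentration giving 50% decrease in net growth, TGI is total growth inhibition, and LC50 is net 50% loss of initial cells. Values beyond the tested range are reported as greater or less than the maximum or minimum concentration.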

NCI-H226 = assay: Anticancer activity against human NCI-H226 cells after 48 hrs; details: NCI-H226, 48 h; in short: as §1
MOLT-4 = assay: Anticancer activity against human MOLT4 cells after 48 hrs; details: MOLT-4, 48 h; in short: as §1
HCT-15 = assay: Anticancer activity against human HCT15 cells after 48 hrs; details: HCT-15, 48 h; in short: as §4
SK-MEL-2 = assay: Anticancer activity against human SK-MEL-2 cells after 48 hrs; details: SK-MEL-2, 48 h; in short: as §1
COLO 205 = assay: Anticancer activity against human COLO205 cells after 48 hrs; details: COLO 205, 48 h; in short: as §4
OVCAR-3 = assay: Anticancer activity against human OVCAR3 cells after 48 hrs; details: OVCAR-3, 48 h; in short: as §1
OVCAR-5 = assay: Anticancer activity against human OVCAR5 cells after 48 hrs; details: OVCAR-5, 48 h; in short: as §1
A498 = assay: Anticancer activity against human A498 cells after 48 hrs; details: A498, 48 h; in short: as §4
SNB-19 = assay: Anticancer activity against human SNB19 cells after 48 hrs; details: SNB-19, 48 h; in short: as §1
HOP-62 = assay: Anticancer activity against human HOP62 cells after 48 hrs; details: HOP-62, 48 h; in short: as §4
SNB-75 = assay: Anticancer activity against human SNB75 cells after 48 hrs; details: SNB-75, 48 h; in short: as §1
NCI/ADR-RES = assay: Anticancer activity against human NCI/ADR-RES cells after 48 hrs; in short: as §1
Rattus norvegicus [2] = assay: Antiinflammatory activity in Wistar rat assessed as inhibition of carrageenan-induced hind paw edema at 20 mg/kg, po administered 30 mins before carrageenan challenge measured after 3 hrs by plethysmometer; in short: as §2
TK-10 = assay: Anticancer activity against human TK10 cells after 48 hrs; details: TK-10, 48 h; in short: as §3
EKVX = assay: Anticancer activity against human EKVX cells after 48 hrs; in short: as §4
CAKI-1 = assay: Anticancer activity against human Caki1 cells after 48 hrs; details: CAKI-1, 48 h; in short: as §4
HOP-92 = assay: Anticancer activity against human HOP92 cells after 48 hrs; details: HOP-92, 48 h; in short: as §4
IGROV-1 = assay: Anticancer activity against human IGROV1 cells after 48 hrs; details: IGROV-1, 48 h; in short: as §4
786-0 = assay: Anticancer activity against human 786-0 cells after 48 hrs; details: 786-0, 48 h; in short: as §4
ACHN = assay: Anticancer activity against human ACHN cells after 48 hrs; in short: as §4
PC-3 = assay: Anticancer activity against human PC3 cells after 48 hrs; details: PC-3, 48 h; in short: as §1
Malme-3M = assay: Anticancer activity against human MALME-3M cells after 48 hrs; in short: as §4
[3] = read-out: LC50 (the source's name)

In the case of `Cc1cc(O)c(C2=NN(c3ccc(S(N)(=O)=O)cc3)C(/C=C/c3ccccc3)C2)cc1Cl` (configuration not stated), the GI50 (SK-MEL-28) is reported as 10.9 µM, the TGI (SK-MEL-28) is reported as 23.8 µM and the CC50 (SK-MEL-28; [3]) is reported as 52 µM. It also gave a GI50 (RPMI-8226) of 4.95 µM, an LC50 (concentration for net 50% loss of initial cells) (RPMI-8226) of 0.575 µM and a TGI (RPMI-8226) of 20.6 µM. For the same molecule, the GI50 (NCI-H322M) was 5.73 µM, the LC50 (net 50% loss of initial cells) (NCI-H322M) was over 100 µM and the TGI (NCI-H322M) was 27.5 µM. For the same molecule, the inhibition in vivo at 20 mg/kg (Rattus norvegicus [1]) was 71.4%, the GI50 (T47D) was 3.38 µM and the TGI (T47D) was 14.7 µM. The CC50 (T47D; [3]) was 44.5 µM, the GI50 (SF-539) was 2.98 µM and the LC50 (concentration causing net 50% loss of initial cells) (SF-539) was 37.5 µM. The TGI (SF-539) was 14 µM, the GI50 (MDA-MB-468) was 3.94 µM and the TGI (MDA-MB-468) was 13.8 µM. For the same molecule, the CC50 (MDA-MB-468; [3]) was 37.2 µM, the GI50 (NCI-H226) was 5.21 µM and the TGI (NCI-H226) was 19.2 µM. For the same molecule, the CC50 (NCI-H226; [3]) was 51.8 µM, the GI50 (MOLT-4) was 17.7 µM and the LC50 (MOLT-4) was over 100 µM. It also gave a TGI (MOLT-4) of 73.7 µM, a GI50 (HCT-15) of 18.9 µM and a CC50 (HCT-15; [3]) of over 100 µM. The GI50 (SK-MEL-2) was 16.8 µM, the LC50 (SK-MEL-2) was over 100 µM and the TGI (SK-MEL-2) was 58.2 µM. It also gave a GI50 (COLO 205) of 10.4 µM, an LC50 (concentration giving net 50% loss of initial cells) (COLO 205) of 47 µM and a TGI (COLO 205) of 22.1 µM. The GI50 (OVCAR-3) was 11.5 µM, the LC50 (concentration giving 50% net loss of initial cells) (OVCAR-3) was 70.2 µM and the TGI (OVCAR-3) was 28.4 µM. The GI50 (OVCAR-5) was 3.18 µM, the LC50 (OVCAR-5) was 38.3 µM and the TGI (OVCAR-5) was 14.7 µM. The GI50 (A498) was 14.9 µM, the TGI (A498) was 42.4 µM and the CC50 (A498; [3]) was over 100 µM. The GI50 (SNB-19) was 7.84 µM, the TGI (SNB-19) was 19.9 µM and the CC50 (SNB-19; [3]) was 44.7 µM. For the same molecule, the GI50 (HOP-62) was 3.94 µM, the LC50 (concentration for 50% net loss of initial cells) (HOP-62) was 37.5 µM and the TGI (HOP-62) was 14.1 µM. For the same molecule, the GI50 (SNB-75) was 3.39 µM, the TGI (SNB-75) was 16.1 µM and the CC50 (SNB-75; [3]) was 44.4 µM. It also gave a GI50 (NCI/ADR-RES) of 9.26 µM, a TGI (NCI/ADR-RES) of 22.7 µM and a CC50 (NCI/ADR-RES; [3]) of 53 µM. The inhibition in vivo at 20 mg/kg (Rattus norvegicus [2]) was 78.9%, the GI50 (TK-10) was 14.8 µM and the LC50 (TK-10) was 60.7 µM. For the same molecule, the TGI (TK-10) was 29.9 µM, the GI50 (EKVX) was 14.2 µM and the TGI (EKVX) was 35.3 µM. The CC50 (EKVX; [3]) was 87.4 µM, the GI50 (CAKI-1) was 15.3 µM and the LC50 (concentration giving 50% net loss of initial cells) (CAKI-1) was over 100 µM. For the same molecule, the TGI (CAKI-1) was 87.7 µM, the GI50 (HOP-92) was 2.36 µM and the TGI (HOP-92) was 8.48 µM. For the same molecule, the CC50 (HOP-92; [3]) was 34 µM, the GI50 (IGROV-1) was 4.32 µM and the LC50 (net 50% loss of initial cells) (IGROV-1) was 68.7 µM. For the same molecule, the TGI (IGROV-1) was 19.8 µM, the GI50 (786-0) was 4.09 µM and the TGI (786-0) was 12.5 µM. The CC50 (786-0; [3]) was 35.3 µM, the GI50 (ACHN) was 5.27 µM and the TGI (ACHN) was 21.9 µM. For the same molecule, the CC50 (ACHN; [3]) was 67.2 µM, the GI50 (PC-3) was 3.15 µM and the TGI (PC-3) was 11.5 µM. The CC50 (PC-3; [3]) was 34 µM, the GI50 (Malme-3M) was 3.01 µM and the TGI (Malme-3M) was 17.4 µM. The CC50 (Malme-3M; [3]) was 51.9 µM.
